Results published in ChEMBL document CHEMBL1641572, “Vasorelaxant effect of flavonoids through calmodulin inhibition: Ex vivo, in vitro, and in silico approaches” (Bioorg Med Chem, 2011).
The source made the active and inactive calls. The rule behind the calls is not given here.

Columns and labels:
Calmodulin-1 [1] = biological target: T1, Calmodulin-1 (Homo sapiens, UniProt P0DP23); experiment: Inhibition of human recombinant calmodulin assessed as inhibition of calmodulin-sensitive cAMP phosphodiesterase activation after 15 mins by spectrophotometric analysis
Aorta [2] = experiment: Vasorelaxant activity in Wistar rat endothelium-intact thoracic aortic ring assessed as inhibition of noradrenaline-induced contraction treated after noradrenaline challenge measured after 60 mins; format: functional, tissue-based; details: for IC50: 1 h
Procedure, shortened: (§1)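 Thoracic aortic rings (3–5 mm) from Wistar rats (200–300 g), endothelium intact or manually removed, were held in Krebs at 37 °C gassed O2/CO2 (9:1) at 3.0 g resting tension. Three NA (0.1 µM) primings were given; endothelium status was checked by carbachol (1 µM) relaxation. Rings precontracted with NA received compounds in quarter-log cumulative concentrations under isometric recording. n=6 animals.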

Aorta [3] = experiment: Vasorelaxant activity in Wistar rat endothelium-denuded thoracic aortic ring assessed as inhibition of noradrenaline-induced contraction treated after noradrenaline challenge measured after 60 mins relative to control; format: functional; details: 1 h
Aorta [4] = experiment: Vasorelaxant activity in Wistar rat endothelium-intact thoracic aortic ring assessed as inhibition of noradrenaline-induced contraction treated after noradrenaline challenge measured after 60 mins relative to control; format: functional; details: 1 h
Calmodulin-1 [5] = biological target: T1, Calmodulin-1; experiment: Ratio of chlorpromazine IC50 to compound IC50 for human recombinant calmodulin
Aorta [6] = experiment: Vasorelaxant activity in Wistar rat endothelium-intact thoracic aortic ring assessed as inhibition of noradrenaline-induced contraction treated after noradrenaline challenge measured after 60 mins in presence of chlorpromazine; format: functional, tissue-based
Procedure, shortened: (§2)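 Rat aortic rings (endothelium intact or denuded) in 37 °C Krebs under 3.0 g tension were preincubated with chlorpromazine (1 µM). They were then contracted with NA, and compound was added in quarter-log cumulative concentrations while isometric tension was recorded. n=6 animals.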

Aorta [7] = experiment: Vasorelaxant activity in Wistar rat endothelium-denuded thoracic aortic ring assessed as inhibition of noradrenaline-induced contraction treated after noradrenaline challenge measured after 60 mins; format: functional, tissue-based; details: for IC50: 1 h; procedure, shortened: as §1
Aorta [8] = experiment: Vasorelaxant activity in Wistar rat endothelium-denuded thoracic aortic ring assessed as inhibition of noradrenaline-induced contraction treated after noradrenaline challenge measured after 60 mins in presence of chlorpromazine; format: functional, tissue-based; procedure, shortened: as §2
Calmodulin-1 [9] = biological target: T1, Calmodulin-1; experiment: Inhibition of calmodulin assessed as inhibition of calmodulin-calcium-[…] complex formation
Calmodulin-1 [10] = biological target: T1, Calmodulin-1; experiment: Inhibition of calmodulin assessed as inhibition of calmodulin-calcium-PDE1 complex formation
Procedure, shortened: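 Human recombinant CaM (0.08 µg) was preincubated 30 min with 0.015 units bovine-brain PDE1 and 0.063 units 5'-nucleotidase in Tris–HCl/imidazole buffer with Mg acetate, 2.5 mM CaCl2 and BSA, pH 7.0. Compounds at 0.5–65 µM in ACN/water (1:1) were added for 30 min. cAMP started a 15-min reaction, and malachite green read phosphate at 700 nm. IC50 came from hyperbolic fit, n≥6.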

SMILES	inhibition (Calmodulin-1 [1])	inhibition (Aorta [2])	IC50 (Aorta [2])	IC50 (Calmodulin-1 [1])	Emax (Aorta [3])	Emax (Aorta [4])	Ratio IC50 (Calmodulin-1 [5])	Activity (Aorta [6])	inhibition (Aorta [7])	IC50 (Aorta [7])	Activity (Aorta [8])	IC50 (Calmodulin-1 [9])	IC50 (Calmodulin-1 [10])
O=C1C[C@@H](c2ccc(O)cc2)Oc2cc(O)cc(O)c21	Dose-dependent effect	–	–	–	–	–	–	–	–	–	–	–	–
O=c1cc(-c2ccccc2)oc2ccc(O)cc12 [6-HYDROXYFLAVONE]	Dose-dependent effect	Dose-dependent effect	20.8 µM	5.17 µM	51.8%	105%	3.89	Active	Dose-dependent effect	112 µM	Active	–	–
O=c1cc(-c2ccccc2)oc2cc(O)ccc12 [7-HYDROXYFLAVONE]	Dose-dependent effect	Dose-dependent effect	37.8 µM	37.1 µM	40.4%	80.6%	0.54	–	Dose-dependent effect	167 µM	–	–	–
C[N+](C)(C)CCOC(N)=O [CARBACHOL]	–	–	0.79 µM	–	–	88.6%	–	–	–	–	–	–	–
O=c1cc(-c2ccccc2)oc2cc(O)cc(O)c12 [CHRYSIN]	Dose-dependent effect	Dose-dependent effect	75.7 µM	33.4 µM	16%	44.8%	1.03	–	Dose-dependent effect	107 µM	–	–	–
O=c1cc(-c2ccccc2)oc2ccccc12 [FLAVONE]	Dose-dependent effect	Dose-dependent effect	46 µM	102 µM	81%	98.6%	0.34	–	Dose-dependent effect	203 µM	–	–	–
O=c1c(O)c(-c2ccccc2)oc2ccccc12 [FLAVONOL]	Dose-dependent effect	Dose-dependent effect	204 µM	55.2 µM	29.8%	67.8%	0.36	–	Dose-dependent effect	248 µM	–	–	–
COc1ccc([C@@H]2CC(=O)c3c(O)cc(O[C@@H]4O[C@H](CO[C@@H]5O[C@@H](C)[C@H](O)[C@@H](O)[C@H]5O)[C@@H](O)[C@H](O)[C@H]4O)cc3O2)cc1O [HESPERIDIN]	–	–	–	–	–	–	–	–	–	–	–	70 µM	74 µM
COC(=O)C1=C(C)NC(C)=C(C(=O)OC)C1c1ccccc1[N+](=O)[O-] [NIFEDIPINE]	–	–	–	–	102%	–	–	–	–	0.02 µM	–	–	–
O=c1c(O)c(-c2ccc(O)c(O)c2)oc2cc(O)cc(O)c12 [QUERCETIN]	Dose-dependent effect	Dose-dependent effect	162 µM	13 µM	43.2%	83.2%	2.82	–	Dose-dependent effect	222 µM	–	–	–
